According to paper PMC4698108 (Mucosal immunology, 2015):

Assays:
[1] = system: Vβ6+ CD4+ T cells in lung and BAL; test: TCR Vβ6 expression on CD4+ T cells after BeO exposure; type: in vivo, HLA-DP2 Tg FVB/N mice
Method in brief: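 HLA-DP2 Tg FVB/N mice, 6–8 weeks old, were anesthetized with isoflurane and given 100 μg BeO by oropharyngeal aspiration on days 0, 1, 2, 14, 15, 18 and 19, then sacrificed on day 21. BAL used three 0.5 ml PBS instillations, pooled from 20 mice. Lungs were collagenase-digested (1 mg/ml, 30 min, 37°C). Cells were stained with a seven-mAb anti-Vβ panel, and small versus blasting lymphocytes were gated by forward/side scatter.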

[2] = system: HLA-DP2 variants with substitutions at positions 26, 68 and 69 of the β-chain; type: cell-based, human
Method in brief: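 Human AV22 and murine Vβ6⁺ transfectomas were given BeSO₄ presented by fibroblasts expressing wild-type HLA-DP2 or β-chain variants carrying alanine, glutamine or lysine at positions 26, 68 or 69. Be-induced IL-2 (pg/ml) was measured by ELISA.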

[3] = BAL cells pooled from 20 BeO-exposed HLA-DP2 Tg mice

Structure (SMILES) | frequency of CD4+ T cells expressing Vβ6, blasting (large forward scatter) T cells [1, 3] [%] | frequency of CD4+ T cells expressing Vβ6, small lymphocyte gate [1, 3] [%] | percentage of BAL CD4+ T cells expressing Vβ6 ([1]; BAL of BeO-exposed mice, overall value given in text, unexposed lung 11.1%) [%] | Be-induced IL-2 secretion with the EA68 HLA-DP2 β-chain variant ([2]; AV22 transfectoma (Figure 4B)) | Be-induced IL-2 secretion with amino acid substitutions at positions 26, 68 and 69 of the HLA-DP2 β-chain ([2]; human TCR AV22 and five murine T cell transfectomas, alanine, glutamine or lysine substitutions (Figure 4B))
[Be]=[O] [BeO, Be oxide] | 22.5 | 13.7 | 16.8 | – | –
O=S(=O)([O-])[O-].[Be+2] [BeSO4] | – | – | – | partial reduction in IL-2 secretion | abrogated Be-induced IL-2 secretion
